Experimental data reported in ChEMBL document CHEMBL4350976, “Sequence modification of heptapeptide selected by phage display as homing device for HT-29 colon cancer cells to improve the anti-tumour activity of drug delivery systems” (Eur J Med Chem, 2019).
Where a SMILES comes first, the peptide text is derived from it. The star is where a group is joined. X1 = COc1cccc2c1C(=O)c1c(O)c3c(c(O)c1C2=O)C[C@@](O)(/C(C)=N/OCC(=O)*)C[C@@H]3O[C@H]1C[C@H](N)[C@H](O)[C@H](C)O1

Experiments:
[1] = Drug uptake in cytoplasm of living human HT-29 cells at 50 uM after 90 mins by fluorescence based confocal microscopic analysis; assay type: ADME, subcellular; details: ht-29, 1.5 h
Method in brief: (§1)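 HT-29 cells were incubated with 50 µM compound in RPMI for 90 min. Imaging was by confocal microscopy, with Dau detected at 550–600 nm emission.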

[2] = Drug uptake in nucleus of dead human HT-29 cells at 50 uM after 90 mins by fluorescence based confocal microscopic analysis; assay type: ADME, subcellular; details: ht-29, 1.5 h; method in brief: as §1
[3] = Drug uptake in human HT-29 cells assessed as increase in fluorescence intensity at 25 uM incubated for 3 hrs by flow cytometry; assay type: ADME, cell-based; details: ht-29, 3 h
[4] = Retention time of the compound using 0.1% TFA in water and 0.1% TFA in acetonitrile-water (80:20 v/v) as eluents by RP-HPLC analysis; assay type: physicochemical
Method in brief: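 Analytical RP-HPLC. Eluent A was 0.1% TFA in water and eluent B was 0.1% TFA in acetonitrile-water (80:20, v/v). Gradient: 0% B held to 5 min, then to 90% B at 50 min. Flow 1 mL/min, detection at 220 nm. The column was a Phenomenex Aeris Peptide XB-C18 (250×4.6 mm, 3.6 μm) or a Nucleosil C18 (5 μm, 100 Å, 250×4.6 mm), depending on the conjugate series.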

[5] = Aqueous solubility of compound in water; assay type: physicochemical; details: buffer
[6] = Stability in 2.5% fetal bovine serum containing medium at 30 uM measured after 24 hrs by LC/MS analysis; assay type: ADME, cell-free, Bos taurus; details: cattle
Method in brief: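 Conjugates (30 μM) were incubated at 37 °C in medium containing 2.5% FBS. Samples were taken at 0, 3, 6 and 24 h, quenched with acetic acid, lyophilised, desalted on C18 spin columns and analysed by LC-MS. Cleavage products were identified by mass.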

HT-29 = experiment: Cytostatic activity against human HT-29 cells preincubated for 24 hrs under serum free condition followed by compound washout and further incubation for 48 hrs in presence of serum by MTT assay; assay type: functional, cell-based
Method in brief: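 HT-29 cells were exposed to the compound for 24 h, washed, and kept a further 48 h. Viability was read by MTT. Absorbances were normalized to untreated controls and fitted by nonlinear regression to dose-response curves to give IC50.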

[7] = Stability in serum free medium at 30 uM incubated for 3 hrs by LC/MS analysis
Method in brief: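 Conjugates (30 μM) were incubated at 37 °C in serum-free medium. Samples were taken at 0 and 3 h, quenched with acetic acid, lyophilised, desalted on C18 spin columns and analysed by LC-MS.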

Drug uptake [1]: Active
Drug uptake [2]: Active
Drug uptake [3]: Active
Retention_time [4]: 28.9 min
solubility [5]: Soluble
Stability [6]: Stable
IC50 (HT-29): 24.8 µM
Structure (SMILES): COc1cccc2c1C(=O)c1c(O)c3c(c(O)c1C2=O)C[C@@](O)(/C(C)=N/OCC(=O)N[C@@H](CC(C)C)C(=O)N[C@@H](CCCNC(=N)N)C(=O)N[C@@H](CCCNC(=N)N)C(=O)N[C@@H](Cc1ccc(O)cc1)C(=O)N[C@H](C(=O)N[C@@H](Cc1cnc[nH]1)C(=O)N[C@@H](CC(C)C)C(=O)N[C@@H](CO)C(=O)N[C@@H](Cc1ccc(O)cc1)C(=O)N[C@@H](C)C(=O)N[C@H](C(N)=O)[C@@H](C)O)C(C)C)C[C@@H]3O[C@H]1C[C@H](N)[C@H](O)[C@H](C)O1 (X1-LRRYVHLSYAT-NH2)
Stability [7]: Stable
